M1 PAM: potentiates human M1 receptor response to acetylcholine; activation, % at 3 µM; hit rate 0.088% among 360,000; CHO-K1 hM1, Fluo-8 calcium fluorescence, ACh EC20; 0% = ACh EC20, 100% = maximal ACh; P11229; AID 588819; in the data active means activation above about 19%, passing the limit was not always enough
TAAR1 agonist: human TAAR1 agonism; Q96RJ0; CHO RD-HGA16 TAAR1, Fluo-8 calcium fluorescence; vehicle wells 0%, saturating PEA agonist 100%; activation, % at 3 µM; hit rate 0.99% among 360,000; AID 624467;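 active means activation above the mean activation of all test compounds in the run plus 3 SD, cut at about 38% in these data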
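Test system: RD-HGA16 (CHO) cells co-expressing Gα16 and hTAAR1 / Benchmarks: DMSO vehicle as 0%, PEA at EC100 as 100% / Repeats: no replicates (n 1) / Measure: % activation from peak over basal fluorescence ratio, DMSO-to-PEA scaled / Timing: 17-24 h plating, Fluo-8 75 min 37 °C, 30 min RT / Technique: kinetic Fluo-8 calcium fluorescence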
TAAR1 antag: human TAAR1 antagonism | Q96RJ0 | CHO RD-HGA16 TAAR1, Fluo-8 calcium fluorescence, antagonist | inhibition, % at 3 µM | hit rate 1.5% among 360,000 | AID 624466;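 active means inhibition above a per-plate cutoff, the mean inhibition of test compounds on that plate plus 3 SD, cut at about 49% in these data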;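 further: 0% = DMSO plus EC80 beta-PEA response and 100% = DMSO alone without agonist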
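Test system: hTAAR1-expressing CHO RD-HGA16 cells, Gα16-coupled; Probe or stimulus: EC80 β-phenethylamine stimulus; Compound dosing: single nominal final test compound concentration of 3 µM; Timing: 140 s kinetic read after compound, 140 s after agonist; Signal: Fluo-8 calcium-sensitive fluorescence; Measure: % inhibition of agonist calcium response; Controls: DMSO and EC80 PEA controls.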
M1 antag: blocks human M1 muscarinic receptor; P11229; CHO-K1 hM1, Fluo-8 calcium fluorescence, ACh EC80 antagonist; inhibition, % at 3 µM; hit rate 1.3% among 360,000; AID 588852;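 active means percent inhibition above its own plate's cutoff, namely the mean of that plate's compound wells plus 3 SD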;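 further: peak over basal fluorescence ratio during 140 s after agonist addition; 0% = ACh EC80 plus DMSO and 100% = DMSO alone without agonist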
M1 ag: activates human CHRM1 receptor | CHO-K1 hM1, Fluo-8 calcium fluorescence, agonist mode; 0% DMSO, 100% acetylcholine EC100 | activation, % at 3 µM | hit rate 0.33% among 360,000 | AID 588814 | P11229;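 active means activation above the run's mean compound activation plus 3 SD, cut at about 16% in these data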;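 further: peak over basal fluorescence ratio within a 140 s kinetic read after compound addition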
HTR2A ag: activates the mouse 5-HT2A serotonin receptor; P35363; CHO-K1 mHTR2A beta-arrestin complementation, luminescence; percent of 30 µM serotonin response; activation, % at 7.6 µM; hit rate 0.66% among 360,000;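 active means activation above a run cutoff, the mean activation of all tested compounds plus 3 SD, cut at about 14% in these data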;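 further: 0% = plate median of compound wells and 100% = 30 µM serotonin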
Target sequence (P35363 whole entry, looked up): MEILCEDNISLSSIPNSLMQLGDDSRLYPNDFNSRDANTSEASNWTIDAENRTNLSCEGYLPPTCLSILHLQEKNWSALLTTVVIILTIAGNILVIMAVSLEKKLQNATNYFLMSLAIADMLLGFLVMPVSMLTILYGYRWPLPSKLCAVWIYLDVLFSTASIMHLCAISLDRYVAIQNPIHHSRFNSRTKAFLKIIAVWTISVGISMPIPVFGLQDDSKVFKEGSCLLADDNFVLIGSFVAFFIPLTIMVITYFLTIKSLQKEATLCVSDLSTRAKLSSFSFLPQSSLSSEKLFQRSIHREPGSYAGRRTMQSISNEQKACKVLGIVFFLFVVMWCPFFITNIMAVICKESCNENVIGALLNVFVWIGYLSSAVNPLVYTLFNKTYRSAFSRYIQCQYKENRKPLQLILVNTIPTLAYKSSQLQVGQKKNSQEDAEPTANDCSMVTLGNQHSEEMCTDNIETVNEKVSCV
nonsel antag count: nonselective antagonist in TAAR1 antagonist counter-screen. shares compounds with TAAR1 antag. counterscreen cell line, calcium fluorescence, antagonist mode. inhibition, % at 3 µM. hit rate 77% among 2,400. AID 651780; in the data active means inhibition above about 22%;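 further: CHO-Ga16 host cells stimulated with ATP at an EC80 level; 0% = agonist EC80 plus vehicle and 100% = vehicle without agonist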
TAAR1 antag conf: confirmation of human TAAR1 antagonists. shares compounds with TAAR1 antag. TAAR1-expressing cells, fluorescence antagonist read-out. inhibition, % at 3 µM. hit rate 40% among 2,400. AID 651785; in the data active means inhibition above about 49%;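 further: CHO-Ga16 host cells challenged with agonist PEA near its EC80; 0% = agonist at EC80 plus vehicle and 100% = vehicle with no agonist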
Ga16 ag counter: counter-screen for TAAR1 antagonists: nonselective Ga16 agonists | shares compounds with TAAR1 antag | Ga16-expressing cells, calcium fluorescence, agonist counterscreen | activation, % at 3 µM | hit rate 18% among 2,400 | AID 651953; in the data active means activation above about 12%;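 further: 0% = vehicle wells and 100% = saturating stimulus response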
TAAR1 ag counter: TAAR1 agonism, antagonist counter-screen | hit rate 2% among 2,400 | hTAAR1 cell line, fluorescence activation, agonist mode | AID 651955 | activation, % at 3 µM | shares compounds with TAAR1 antag; in the data active means activation above about 37%;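 further: CHO cells stably expressing TAAR1 with calcium dye readout; 0% = DMSO vehicle and 100% = full agonist response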
* marks the source's active call; other numbers are inactive results; / = no result shown. Hits are enriched below; roughly 3.9% of the tested compounds scored in any of these assays.

SMILES	M1 PAM	TAAR1 agonist	TAAR1 antag	M1 antag	M1 ag	HTR2A ag	nonsel antag count	TAAR1 antag conf	Ga16 ag counter	TAAR1 ag counter
COc1ccc(CN2CCN(C(=O)c3cc(-c4cccnc4)nc4ccc(Cl)cc34)CC2)c(OC)c1OC	-21.7	18.4	72.3*	58.2*	-3.3	7.3	32.2*	54.3*	7.7	7.4
Cc1onc(-c2c(Cl)cccc2Cl)c1C(=O)O/N=C(\C#N)c1c(Cl)cccc1Cl	-1.4	6.3	3.0	5.0	-0.2	-5.8	/	/	/	/
O=[N+]([O-])c1ccc(COc2cccc(CNc3ccc(Br)cc3)c2)cc1	-13.3	1.3	-4.7	13.6	-8.9	-4.3	/	/	/	/
Cc1ccc(S(=O)(=O)Nc2ccccc2N=Cc2ccc([N+](=O)[O-])cc2[N+](=O)[O-])cc1	-3.7	12.6	64.2*	-1.0	-4.0	-1.4	-3.9	-2.6	0.1	5.9
O=S(=O)(c1cccc(F)c1)N1CCN(c2nc(-c3cccnc3)nc3ccccc23)CC1	-7.5	21.0	61.1*	3.9	-4.5	0.6	24.1*	54.4*	8.5	11.4
Cc1nc2ccccc2n1CC(O)COCC1CC=CCC1 (configuration not stated)	2.1	-0.1	15.3	-7.1	0.5	5.6	/	/	/	/
Cn1c(N2CCN(C(c3ccccc3)c3ccccc3)CC2)nc2c1c(=O)[nH]c(=O)n2C	-5.6	15.2	66.7*	14.7	-2.3	11.0	30.6*	49.8*	12.9*	33.3
C[C@@H]1CN(S(=O)C(C)(C)C)[C@H](CCO)/C1=C\c1ccccc1 (some centres not stated)	8.1	0.5	5.4	-17.8	-4.6	1.2	/	/	/	/
Cn1c(-c2c(N)n(CCCc3ccccc3)c3nc4ccccc4nc23)nc2ccccc21	-7.7	/	/	18.9	-1.3	-3.6	/	/	/	/
COc1ccccc1CC(=O)N1CCN(c2ccccc2F)CC1	0.5	3.4	8.5	-1.1	-0.9	2.2	/	/	/	/
CC(=O)N1CCOc2ccc(S(=O)(=O)NCC3CCC(C(=O)Nc4ncccc4C)CC3)cc21 (configuration not stated)	4.0	0.6	0.3	-3.2	-2.4	2.4	/	/	/	/
COC(=O)c1cc(Br)ccc1NC(=O)Nc1ccccc1	5.9	-0.6	11.8	-2.7	-2.8	1.6	/	/	/	/
Cc1ccc(C)c(Nc2cc(C(=O)NCc3cccnc3)c3ccccc3n2)c1	-7.1	12.7	49.7*	-18.4	-2.9	-6.2	21.5*	44.1	8.9	6.6
CC(=O)c1cccc(NC(=O)c2cc(-n3cnnc3)ccc2Cl)c1	2.9	4.9	-10.1	-7.0	-3.9	0.4	/	/	/	/
COc1cc(C2CC(=O)c3c([nH]c(C(=O)OCCOC(C)C)c3C)C2)cc(OC)c1OC (configuration not stated)	-18.5	8.9	64.0*	14.7	2.3	9.4	34.9*	44.7	11.5*	13.4
COc1cccc(-c2cnc3c(NC(C)=O)cc(-c4ccsc4)cn23)c1	-9.0	6.5	73.4*	17.1	0.2	-1.2	41.0*	66.4*	13.5*	12.0
CN(C)S(=O)(=O)n1cc(/C=C(\NC(=O)c2ccccc2Cl)C(=O)NCCN2CCOCC2)c2ccccc21	-8.1	21.1	73.3*	12.5	2.2	-6.0	23.7*	44.1	11.4	12.5
COc1cccc(C(=O)Nc2ccc(C(=O)c3ccccc3)cc2)c1	-4.8	6.7	66.9*	8.0	-1.8	-6.1	32.2*	40.6	8.2	1.5

Compound activity: PubChem, The Scripps Research Institute Molecular Screening Center
